Screening data from PubChem.
The sample as a whole holds a higher share of hits than the screen did.
UPR XBP1 act – activators of adaptive XBP1 UPR arm, primary screen, cell-based, CHO-XBP1 luciferase reporter, luminescence, uHTS | activation, % at 20 µM | AID 463104, 2010 | 0.33% of 330,000 active | IRE1-XBP1 UPR activation; percent of tunicamycin response, DMSO as zero;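 active = versus positive control, 20 µM dose yields 30% or more activation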;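 note: 100% = tunicamycin at 10 µg/mL and 0% = DMSO only wells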
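Assay system: IRE1-XBP1 luciferase reporter CHO line. Input: 1000 cells/well. Buffer or medium: F12 with 10% serum. Doses: 20 µM, 1% DMSO. Times: overnight seeding at 37 °C, 6 h compound treatment at 37 °C. Technique: Steady-Glo luciferase glow luminescence, 10 min after reagent addition.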
CHOP inhibitor – inhibitors of CHOP promoter induction, primary screen, cell-based, unfolded protein response, luciferase reporter. 3.8% of 220,000 active. inhibition, % at 10 µM. CHO-K1 CHOP-promoter luciferase, tunicamycin-induced, 15-18 h;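 active = compounds that reduced the stress-induced luciferase reporter signal by more than about 70% of percent inhibition, limit read from the data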;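 note: 0% = tunicamycin plus vehicle and 100% = wells without tunicamycin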
UPR CHOP act – activators of apoptotic CHOP UPR arm, primary screen, cell-based, CHO-CHOP luciferase reporter, luminescence, uHTS. UPR activation; percent of tunicamycin response over DMSO baseline. activation, % at 10 µM. 0.34% of 330,000 active;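 active = at 10 µM dose, activation of 40% or more, normalized to positive control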;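 note: 100% = tunicamycin at 10 µg/mL and 0% = DMSO alone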
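Evaluation: % reporter activation, DMSO baseline versus tunicamycin full activation; System: CHO-CHOP luciferase reporter cell line; Input: 500 cells/well; Incubation: 6 h compound treatment, 37 °C; Measured by: Steady-Glo luciferase luminescence; Dosing: one dose, 10 µM in 0.5% DMSO; Buffer or medium: F12 medium, 10% FBS; Benchmarks: positive tunicamycin 10 µg/mL, negative DMSO alone.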
VLA-4 inh – inhibition in human VLA-4 binding assay, primary screen, VLA-4 allosteric modulator project, MLPCN library, flow cytometry, VLA-4 expressing cells | inhibition, % (about 7 µM as worked out from the volumes in the protocol) | AID 2557, 2010 | Integrin alpha-4 (Homo sapiens), P13612 | 0.2% of 330,000 active | ligand binding flow cytometry; in the data active = inhibition above about 50%
Beta2AR agonist – beta2AR agonists driving receptor internalization, primary screen, cell-based, FAP fluorogen, flow cytometry; Beta-2 adrenergic receptor (Homo sapiens), P07550; Am2.2-beta2AR cells; response, % (concentration not given with the values); 0.43% of 340,000 active;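 active = response above a set limit, near 3 SD of response in nonfluorescent compounds, cut at about 42% in these data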
Target sequence (P07550 whole entry, looked up): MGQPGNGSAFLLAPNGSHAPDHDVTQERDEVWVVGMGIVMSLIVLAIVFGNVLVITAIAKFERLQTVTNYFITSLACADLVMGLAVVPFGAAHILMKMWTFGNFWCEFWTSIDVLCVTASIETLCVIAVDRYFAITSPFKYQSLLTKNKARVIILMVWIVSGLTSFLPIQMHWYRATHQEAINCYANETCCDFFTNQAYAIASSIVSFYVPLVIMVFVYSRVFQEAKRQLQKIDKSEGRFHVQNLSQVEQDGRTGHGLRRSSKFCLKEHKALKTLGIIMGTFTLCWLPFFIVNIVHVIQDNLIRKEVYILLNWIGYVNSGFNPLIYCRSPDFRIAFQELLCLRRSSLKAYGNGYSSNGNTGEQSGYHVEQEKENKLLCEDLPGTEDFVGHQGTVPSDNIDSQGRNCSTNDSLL
* hit, by the source's call; . = no result given.

SMILES	UPR XBP1 act	CHOP inhibitor	UPR CHOP act	VLA-4 inh	Beta2AR agonist
O=C(COc1c(F)c(F)c(C(F)(F)F)c(F)c1F)Nc1ccc(N2CCOCC2)c(Cl)c1	-3	85*	-3	10	5
COc1ccc(-c2ccc3c(c2)S(=O)(=O)c2cccc(C(=O)NCc4ccccc4Cl)c2C3=O)cc1OC	-3	.	-2	11	-7
Cc1csc(NC(=O)CSc2nnc(C)s2)n1	1	6	1	-4	0
N#CC1(NC(=O)COC(=O)C23CC4CC(CC(O)(C4)C2)C3)CCCCC1	-2	.	0	3	1
CC(C)n1nccc1N(Cc1ccc(Br)cc1)S(=O)(=O)c1ccccc1	-2	.	-1	-6	4
CC(C)C(NC(=O)c1ccco1)C(=O)NC1CCCCCC1 (centres undefined)	-5	.	-1	-2	0
COc1ccc(S(=O)(=O)n2cnc3cc(C)c(C)cc32)cc1C	-3	70*	1	15	-7
COC(=O)[C@]1(Cc2ccccc2)N[C@H](CN(C)S(=O)(=O)c2ccc(C)cc2)[C@@H]2C(=O)N(Cc3ccccc3)C(=O)[C@@H]21	-1	.	2	-5	3
CCCCCSc1nc2c(c(=O)[nH]c(=O)n2C)n1C(C)C	14	89*	5	0	1
CC(C)(C)c1ccc(OCC(O)CN2CCc3ccccc3C2)cc1 (centres undefined)	-4	.	0	7	10
CCn1cc(C(=O)O)c(=O)c2cc(F)c(N3CCN(S(=O)(=O)c4ccc(Br)cc4)CC3)cc21	12	76*	7	12	.
CC(=O)c1c(C)[nH]c(C(=O)OCC(=O)Nc2sc3c(c2C#N)CCC(C)C3)c1C (centres undefined)	-1	94*	2	1	-2
O=C(CSc1cccc(C(F)(F)F)c1)Nc1ccc(Cl)cc1Cl	0	83*	-1	0	1
CC(=O)c1cccc(NC(=O)CSc2nnc(-c3ccc(S(=O)(=O)N4CCCC4)cc3)o2)c1	1	-5	2	8	11
CC(C)N1CCc2c(sc(NC(=S)NC(=O)c3ccccc3)c2C#N)C1	4	5	3	-146	-28
C#CCOCCOCCOCCNc1nc(N2CCN(C(=O)CCCCCCCCCCNC(=O)[C@H](CO)n3cc(CCCSC)nn3)CC2)nc(N2CCN(C(=O)CCCCCCCCCCNC(=O)[C@H](CCCN=C(N)N)n3cc(C[C@@H](C)CC)nn3)CC2)n1	1	.	1	-9	89*
Nc1[nH]n2c(=O)c3c(nc2c1N=Nc1ccc(Cl)cc1)CCCC3	-2	78*	1	4	3
COc1ccc(NC(=O)CN2C(=O)NC(C)(c3ccccc3)C2=O)cc1Cl (centres undefined)	-1	.	3	3	2
Clc1ccccc1C1CC(c2ccccc2)Nc2ncnn21 (centres undefined)	-1	92*	-1	-23	-9
Cc1ccc(-c2cc(-c3ccc(F)cc3)c(C#N)c(N)n2)o1	0	-22	0	-15	1
C=CCn1c(=NC(=O)c2ccco2)sc2cc(C(=O)OC)ccc21	3	80*	3	20	-6
COc1cc(OC)c(N(C)S(=O)(=O)c2cccc(C(=O)OCC(=O)c3c[nH]c4ccccc34)c2)cc1Cl	-2	66	3	-13	5
O=C1NC(=O)/C(=C\c2ccccc2OCc2ccc([N+](=O)[O-])cc2)N1	1	57	-1	5	-2
COc1cccc(NC(=O)COC(=O)c2sccc2C)c1	2	.	6	2	10
CCC(CC)NC(=O)COC(=O)c1ccc(OCC(=O)Nc2ccccc2OC)c(OC)c1	18	82*	2	34	-2
SMILES	UPR XBP1 act	CHOP inhibitor	UPR CHOP act	VLA-4 inh	Beta2AR agonist
COC(=O)c1cn(CC(=O)NC2CCCCC2)c2ccccc12	1	7	1	13	11
COc1cccc(N2CCN(C(=O)c3cc(C)oc3C)CC2)c1	1	.	0	-29	-5
C=C/C(C)=C/[C@@]1(C)SC(=O)C(C)=C1O	.	-6	.	.	.
Nc1ccccc1Nc1cc(-c2ccccc2)nn1-c1cccc(Cl)c1	-1	90*	2	10	8
CC(=O)N1c2c(cc(Br)cc2S(=O)(=O)NCc2cccnc2)CC1C (centres undefined)	2	-3	0	15	-1
COc1cc(/C=C(\C#N)c2ccccn2)ccc1OCc1ccccc1Cl	.	-8	.	11	9
O=S(=O)(Nc1ccccc1Cl)c1cc(NC(=S)NCCN2CCOCC2)ccc1Cl	-6	.	0	1	1
C=CC[C@@H](CC(=O)N[C@@H](CO)Cc1ccccc1)C(=O)NC[C@H](OC(=O)[C@@H](CC=C)Cc1ccc(F)cc1)c1ccccc1	2	.	6	-4	5
O=C(CO/N=C/c1ccccc1O)N1CCc2ccccc21	0	12	3	10	72*
O=C1ON=C(c2cccc([N+](=O)[O-])c2)/C1=C/c1ccc(O)cc1	-2	-88	29	-33	53*
Cc1ccc(C(=O)OC2CCS(=O)(=O)c3sccc32)cc1 (centres undefined)	0	77*	-1	0	0
COc1cccc(N2CCN(c3ccc([N+](=O)[O-])cn3)CC2)c1	2	.	0	-7	-8
Cc1ccc(NC(=O)COC(=O)CC2CCCC2)cc1Cl	1	72*	0	-5	-2
COc1ccccc1Nc1nnc(SCC(=O)Nc2cc(C)on2)s1	0	95*	-3	14	8
O=C(NCc1cccnc1)/C(=C\c1ccc(-c2ccc(Cl)c(Cl)c2)o1)S(=O)(=O)c1ccccc1	.	110*	.	9	95*
COc1ccc(CCNC(=O)c2cc(C3CC3)nc3c2cnn3C(C)C)cc1	0	.	0	7	9
Cc1cccc2cc(CN(Cc3ccc(F)cc3)C(=O)N(C)C)c3nnnn3c12	-3	90*	-1	46	12
O=C(Cc1ccccc1)Nc1nccs1	0	.	-1	6	0
Cc1ccc(OCc2nnc(SCC(=O)CC(=O)Nc3ccccc3)o2)cc1	-3	73*	-2	-1	26
CCOC(=O)c1cnc2ccc(OCC)cc2c1NCc1ccccc1OC	0	82*	2	8	-11
CCOC(=O)c1c(C(F)(F)C(F)(F)C(F)(F)C(F)(F)F)n[nH]c1C	-1	82*	0	7	-18
CCC(=O)N1CCN(c2ccccc2NC(=O)COc2cc(C)ccc2C(C)C)CC1	-1	77*	3	36	6
